# Measurements: ChEMBL document CHEMBL1143425, “Paradoxical growth effect of caspofungin observed on biofilms and planktonic cells of five different Candida species” (2007)
# Active and inactive are the calls of the source.
# Tests used:
# Candida metapsilosis [1] = assay: Antimicrobial activity against Candida metapsilosis BR-A41 grown as biofilm assessed as concentration producing paradoxical growth after 48 hrs by XTT reduction assay; format: functional
# Outline: (§1)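 Sabouraud-grown cells were shaken overnight (18 h, 120 rpm, 35°C) in RPMI 1640 with MOPS at pH 7.0, then washed and set at ~1 × 10^7 cells/ml. Attachment lasted 1.5 h at 37°C, and growth ran 24 h before challenge. Caspofungin was added in RPMI at 2–1,024 μg/ml (10 doublings) for 48 h at 35°C with shaking. XTT-menadione was read at 490 nm after 1 h at 35°C in the dark, with blank wells subtracted. MIC was taken as 50% reduction versus drug-free wells, and PG as >50% of control above MIC. Assays were run in duplicate.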
# Candida metapsilosis [2] = assay: Antimicrobial activity against Candida metapsilosis BR-A42 grown as biofilm assessed as concentration producing paradoxical growth after 48 hrs by XTT reduction assay; format: functional; outline: as §1
# Candida orthopsilosis [3] = assay: Antimicrobial activity against Candida orthopsilosis BR-A38 grown as biofilm assessed as paradoxical growth after 48 hrs by XTT reduction assay; format: functional, organism-based; outline: as §1
# Candida albicans [4] = assay: Antimicrobial activity against Candida albicans BR-A4 grown as planktonic cell after 48 hrs by XTT reduction assay; format: functional
# Outline: (§2)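 Planktonic broth microdilution followed CLSI M27-A2, with caspofungin dissolved in water. After 48 h, XTT-menadione was added to the wells and plates were kept 1 h at 35°C in the dark. Plates were then centrifuged and supernatant A490 was read. MIC was the lowest concentration giving a 50% decrease in metabolic activity versus drug-free control. Paradoxical growth was defined as ≥20% of control activity above the MIC.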
# Candida tropicalis [5] = assay: Antimicrobial activity against Candida tropicalis BR-A14 grown as biofilm assessed as paradoxical growth after 48 hrs by XTT reduction assay; format: functional, organism-based
# Outline: (§3)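 Clinical isolates were grown overnight (18 h, 35°C, 120 rpm) in RPMI 1640 with MOPS, pH 7.0, then washed and set to ~1 × 10^7 cells/ml. Cells attached for 1.5 h at 37°C, 75 rpm, then biofilms grew 24 h. Caspofungin was given as doubling dilutions of 2–1,024 μg/ml for 48 h at 35°C, 75 rpm. Read-out was XTT-menadione in PBS, 1 h at 35°C in the dark, A490, cell-free blank subtracted. MIC was a 50% drop in activity versus drug-free; PG was >50% of control above MIC. Run in duplicate.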
# Candida metapsilosis [6] = assay: Effect on morphology in Candida metapsilosis grown as biofilm assessed as inhibition of hyphae and pseudohyphae at 16 ug/ml after 48 hrs; format: functional, organism-based
# Outline: (§4)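 Biofilms formed in RPMI 1640 wells were exposed to caspofungin for 48 h and compared with drug-free control wells. Wells were examined in the plate under an inverted light microscope at ×200 and photographed.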
# Candida tropicalis [7] = assay: Antimicrobial activity against Candida tropicalis BR-A9 grown as biofilm after 48 hrs by XTT reduction assay; format: functional
# Outline: (§5)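 Isolates were grown on Sabouraud agar (30°C, 24 h), then overnight in RPMI 1640 with MOPS, pH 7.0, at 35°C with shaking. Cells were washed and set to ~1 × 10^7 cells/ml, attached 1.5 h at 37°C, and grown 24 h. Biofilms were then exposed to caspofungin in 10 twofold dilutions (2–1,024 μg/ml) for 48 h at 35°C with shaking. Read-out was XTT-menadione, 1 h, 35°C, dark, A490, cell-free blank subtracted. MIC was the 50% drop in activity versus drug-free control. Tested in duplicate.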
# Candida tropicalis [8] = assay: Antimicrobial activity against Candida tropicalis BR-A18 grown as planktonic cell assessed as paradoxical growth after 48 hrs by XTT reduction assay; format: functional, organism-based
# Outline: (§6)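 Planktonic broth microdilution followed CLSI M27-A2, with caspofungin dissolved in water. After 48 h, XTT-menadione was added to each well and plates were incubated 1 h at 35°C in the dark. Cells were pelleted by centrifugation and the supernatant was read at 490 nm. MIC was the lowest concentration giving a 50% drop in metabolic activity versus the drug-free control. PG was ≥20% of drug-free activity above the MIC.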
# Candida parapsilosis [9] = assay: Antimicrobial activity against Candida parapsilosis BR-A31 grown as planktonic cell after 48 hrs by XTT reduction assay; format: functional; settings: Lodderomyces parapsilosis; outline: as §2
# Candida metapsilosis [10] = assay: Antimicrobial activity against Candida metapsilosis BR-A41 grown as biofilm after 48 hrs by XTT reduction assay; format: functional; settings: Lodderomyces metapsilosis; outline: as §1
# Candida orthopsilosis [11] = assay: Antimicrobial activity against Candida orthopsilosis BR-A34 grown as planktonic cell after 48 hrs by XTT reduction assay; format: functional; settings: Lodderomyces orthopsilosis
# Outline: (§7)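 Planktonic cells were tested by CLSI M27-A2 broth microdilution with caspofungin in water, incubated 48 h. XTT-menadione was added to each well, plates were held 1 h at 35°C in the dark and centrifuged, and supernatant absorbance was read at 490 nm. MIC was defined as 50% decrease in metabolic activity versus drug-free control. PG was defined as ≥20% of control activity at concentrations above MIC.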
# Candida metapsilosis [12] = assay: Antimicrobial activity against Candida metapsilosis BR-A42 grown as biofilm after 48 hrs by XTT reduction assay; format: functional; settings: Lodderomyces metapsilosis; outline: as §1
# Candida orthopsilosis [13] = assay: Antimicrobial activity against Candida orthopsilosis BR-A38 grown as planktonic cell after 48 hrs by XTT reduction assay; format: functional; settings: Lodderomyces orthopsilosis; outline: as §2
# Candida albicans [14] = assay: Antimicrobial activity against Candida albicans BR-A7 grown as planktonic cell assessed as paradoxical growth after 48 hrs by XTT reduction assay; format: functional, organism-based; outline: as §7
# Candida albicans [15] = assay: Antimicrobial activity against Candida albicans BR-A4 grown as biofilm assessed as concentration producing paradoxical growth after 48 hrs by XTT reduction assay; format: functional; outline: as §1
# Candida tropicalis [16] = assay: Antimicrobial activity against Candida tropicalis BR-A18 grown as planktonic cell after 48 hrs by XTT reduction assay; format: functional; outline: as §6
# Candida metapsilosis [17] = assay: Antimicrobial activity against Candida metapsilosis BR-A43 grown as biofilm after 48 hrs by XTT reduction assay; format: functional; settings: Lodderomyces metapsilosis; outline: as §1
# Candida parapsilosis [18] = assay: Antimicrobial activity against Candida parapsilosis BR-A30 grown as biofilm assessed as paradoxical growth after 48 hrs by XTT reduction assay; format: functional, organism-based; outline: as §3
# Candida tropicalis [19] = assay: Antimicrobial activity against Candida tropicalis BR-A14 grown as planktonic cell after 48 hrs by XTT reduction assay; format: functional; outline: as §6
# Candida orthopsilosis [20] = assay: Effect on morphology in Candida orthopsilosis grown as planktonic cells assessed as inhibition of hyphae and pseudohyphae at 64 ug/ml after 48 hrs; format: functional, organism-based
# Outline: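 Cells were taken from caspofungin-containing and drug-free wells of the planktonic broth microdilution test after 48 h. They were examined by light microscopy at ×400.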
# Candida orthopsilosis [21] = assay: Antimicrobial activity against Candida orthopsilosis BR-A34 grown as biofilm assessed as concentration producing paradoxical growth after 48 hrs by XTT reduction assay; format: functional; outline: as §1
# Candida parapsilosis [22] = assay: Antimicrobial activity against Candida parapsilosis BR-A28 grown as planktonic cell assessed as paradoxical growth after 48 hrs by XTT reduction assay; format: functional, organism-based; outline: as §6
# Candida tropicalis [23] = assay: Antimicrobial activity against Candida tropicalis BR-A20 grown as biofilm after 48 hrs by XTT reduction assay; format: functional; outline: as §5
# Candida orthopsilosis [24] = assay: Antimicrobial activity against Candida orthopsilosis BR-A39 grown as planktonic cell after 48 hrs by XTT reduction assay; format: functional; settings: Lodderomyces orthopsilosis; outline: as §2
# Candida orthopsilosis [25] = assay: Antimicrobial activity against Candida orthopsilosis BR-A33 grown as biofilm assessed as concentration producing paradoxical growth after 48 hrs by XTT reduction assay; format: functional; outline: as §1
# Candida albicans [26] = assay: Antimicrobial activity against Candida albicans BR-A4 grown as planktonic cell assessed as paradoxical growth after 48 hrs by XTT reduction assay; format: functional, organism-based; outline: as §7
# Candida parapsilosis [27] = assay: Effect on morphology in Candida parapsilosis grown as biofilm assessed as rounding and clumping at 128 ug/ml after 48 hrs; format: functional, organism-based; outline: as §4
structure (smiles),measurement,setting,value
CC[C@H](C)C[C@H](C)CCCCCCCCC(=O)N[C@H]1C[C@@H](O)[C@@H](NCCN)NC(=O)[C@@H]2[C@@H](O)CCN2C(=O)[C@H]([C@H](O)CCN)NC(=O)[C@H]([C@H](O)[C@@H](O)c2ccc(O)cc2)NC(=O)[C@@H]2C[C@@H](O)CN2C(=O)[C@H]([C@@H](C)O)NC1=O [CASPOFUNGIN],Activity,Candida metapsilosis [1],16 µg/mL
same,Activity,Candida metapsilosis [2],32 µg/mL
same,Activity,Candida orthopsilosis [3],Active
same,MIC,Candida albicans [4],0.5 µg/mL
same,Activity,Candida tropicalis [5],Active
same,Activity,Candida metapsilosis [6],Active
same,MIC,Candida tropicalis [7],2 µg/mL
same,Activity,Candida tropicalis [8],Active
same,MIC,Candida parapsilosis [9],2 µg/mL
same,MIC,Candida metapsilosis [10],2 µg/mL
same,MIC,Candida orthopsilosis [11],1 µg/mL
same,MIC,Candida metapsilosis [12],2 µg/mL
same,MIC,Candida orthopsilosis [13],2 µg/mL
same,Activity,Candida albicans [14],Active
same,Activity,Candida albicans [15],16 µg/mL
same,MIC,Candida tropicalis [16],0.5 µg/mL
same,MIC,Candida metapsilosis [17],2 µg/mL
same,Activity,Candida parapsilosis [18],Active
same,MIC,Candida tropicalis [19],0.5 µg/mL
same,Activity,Candida orthopsilosis [20],Active
same,Activity,Candida orthopsilosis [21],32 µg/mL
same,Activity,Candida parapsilosis [22],inactive
same,MIC,Candida tropicalis [23],2 µg/mL
same,MIC,Candida orthopsilosis [24],2 µg/mL
same,Activity,Candida orthopsilosis [25],32 µg/mL
same,Activity,Candida albicans [26],Active
same,Activity,Candida parapsilosis [27],Active
